Reference: ChEMBL document CHEMBL1146933, “In silico identification of novel EGFR inhibitors with antiproliferative activity against cancer cells” (Bioorg Med Chem Lett, 2006)
Activity calls are given as the source filed them. The rule behind the calls is not given here.

Tests used:
[1] = biological target: T1, Epidermal growth factor receptor (Homo sapiens, UniProt P00533); assay: Inhibition of EGFR kinase activity at 10 uM; parameters: scale not given: the % may be the effect or the level left
T1 sequence (P00533 whole entry): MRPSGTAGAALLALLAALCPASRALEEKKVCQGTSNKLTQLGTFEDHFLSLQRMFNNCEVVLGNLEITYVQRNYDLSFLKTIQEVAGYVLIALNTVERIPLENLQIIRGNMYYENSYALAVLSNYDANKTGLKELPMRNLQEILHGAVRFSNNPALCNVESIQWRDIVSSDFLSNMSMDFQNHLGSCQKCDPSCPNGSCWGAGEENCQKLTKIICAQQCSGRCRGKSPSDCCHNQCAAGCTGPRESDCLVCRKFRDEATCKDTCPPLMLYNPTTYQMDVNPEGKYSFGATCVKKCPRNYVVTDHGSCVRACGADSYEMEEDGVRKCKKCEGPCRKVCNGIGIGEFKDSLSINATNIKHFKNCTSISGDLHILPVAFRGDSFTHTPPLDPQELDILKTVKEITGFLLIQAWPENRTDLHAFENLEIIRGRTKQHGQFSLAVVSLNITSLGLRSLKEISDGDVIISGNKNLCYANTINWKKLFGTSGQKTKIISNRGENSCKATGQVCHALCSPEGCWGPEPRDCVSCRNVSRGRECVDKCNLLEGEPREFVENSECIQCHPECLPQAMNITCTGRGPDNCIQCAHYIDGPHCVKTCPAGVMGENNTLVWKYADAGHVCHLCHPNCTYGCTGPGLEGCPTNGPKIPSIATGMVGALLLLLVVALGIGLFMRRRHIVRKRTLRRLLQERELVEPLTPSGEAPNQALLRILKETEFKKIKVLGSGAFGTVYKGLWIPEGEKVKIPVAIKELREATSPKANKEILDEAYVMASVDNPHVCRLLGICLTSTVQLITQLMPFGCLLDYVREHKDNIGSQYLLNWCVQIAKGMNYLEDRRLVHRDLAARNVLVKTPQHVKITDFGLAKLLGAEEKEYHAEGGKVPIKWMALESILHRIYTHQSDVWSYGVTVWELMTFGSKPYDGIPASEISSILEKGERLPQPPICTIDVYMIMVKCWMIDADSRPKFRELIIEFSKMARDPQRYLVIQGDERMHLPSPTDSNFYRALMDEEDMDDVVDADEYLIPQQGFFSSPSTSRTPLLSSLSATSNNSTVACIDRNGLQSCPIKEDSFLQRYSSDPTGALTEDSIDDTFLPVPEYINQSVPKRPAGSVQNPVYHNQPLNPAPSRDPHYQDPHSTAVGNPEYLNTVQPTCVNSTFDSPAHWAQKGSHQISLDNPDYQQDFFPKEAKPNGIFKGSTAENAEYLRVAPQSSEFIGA

[2] = biological target: T1, Epidermal growth factor receptor; assay: Inhibition of EGFR kinase activity at 100 uM in presence of 2.5 uM ATP; parameters: scale not given: the % may be the effect or the level left
How it was run: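 EGFR purified from A431 cells, pre-incubated 30 min with 100 µM compound before kinase activity measurement. ATP held at 2.5 µM, four times below the Km for this enzyme preparation. Control was 2% DMSO. Mean ± standard deviation from 2–5 experiments in triplicate.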

A-431 [3] = assay: Antiproliferative activity against A431 cells at 50 uM by MTT assay after 48 hrs; type: functional, cell-based; details: Homo sapiens
How it was run: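 A431 cells exposed to 50 µM compound for 2 days; viability read by MTT. Controls grown in 0.5% DMSO. Values are percentage of control, mean ± standard deviation from three experiments run in quadruplicate.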

BT-474 = assay: Antiproliferative activity against BT474 cells at 50 uM by MTT assay; type: functional, cell-based; details: Homo sapiens
MDA-MB-435 = assay: Antiproliferative activity against MDA-MB-435 cells at 50 uM by MTT assay; type: functional, cell-based; details: Homo sapiens
MDA-MB-468 = assay: Antiproliferative activity against MDA-MB-468 cells at 50 uM by MTT assay; type: functional, cell-based; details: Homo sapiens
A-431 [4] = assay: Antiproliferative activity against A431 cells by MTT assay; type: functional, cell-based; details: Homo sapiens
How it was run: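 A431 cells grown with increasing compound concentrations; proliferation measured by MTT 48 h after treatment. Two experiments performed in triplicate.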

[5] = biological target: T1, Epidermal growth factor receptor; assay: Inhibition of EGFR kinase activity
How it was run: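 EGFR purified from A431 cells, incubated with compound at varying concentrations for 30 min at room temperature. Kinase reaction then started with ATP/MgCl2 and run 30 min at 30 °C. Activity expressed as percent of inhibitor-free control; mean ± standard deviation from 1 to 3 experiments in triplicate.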

Activity [1]	Activity [2]	IC50 (A-431 [4])	IC50 [5]	Compound	Activity (A-431 [3])	Activity (BT-474)	Activity (MDA-MB-435)	Activity (MDA-MB-468)
inactive	44.5%	–	–	Nc1[nH]nc2nc(-c3ccco3)c3c(c12)CCCC3	Active	Active	Active	Active
inactive	50.3%	6 µM	–	O=NC1=C(NNc2ccccc2)C(=O)c2ccccc21	–	Active	Active	Active
inactive	50%	1 µM	–	Oc1[nH]c2ccc(I)cc2c1/N=N/c1cccc2cccnc12	Active	Active	Active	Active
inactive	41.1%	–	–	O=C(CSc1nc(O)cc(-c2ccccc2)n1)N1c2ccccc2CCc2ccccc21	Active	Active	Active	Active
40%	48.4%	–	15 µM	Cc1cccc(-n2ncc3c(NCc4ccc5c(c4)OCO5)ncnc32)c1	Active	Active	Active	Active
inactive	55.3%	–	–	C=CCOc1ccc2c(c1)C(=NO)c1cc(OCC=C)ccc1-2	Active	Active	Active	Active
inactive	44.1%	–	–	Cc1ccc(-c2cc(NC(=O)c3cccs3)[nH]n2)cc1	inactive	inactive	inactive	inactive
